Reference: PubChem BioAssay AID624466 (The Scripps Research Institute Molecular Screening Center, 2012)
Hit rate of the full screen: of about 360,000 compounds, about 5,400 (1.5%) were called active. Shown is part of a subset that was picked to be rich in actives. Values without a mark were called inactive.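 Rule for the calls: active = inhibition above a per-plate cutoff, the mean inhibition of test compounds on that plate plus 3 SD (cut at about 49% in these data); inactive = the rest.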

Biological target: Trace amine-associated receptor 1 (Homo sapiens) (UniProt Q96RJ0)
Sequence (Q96RJ0 whole entry, looked up): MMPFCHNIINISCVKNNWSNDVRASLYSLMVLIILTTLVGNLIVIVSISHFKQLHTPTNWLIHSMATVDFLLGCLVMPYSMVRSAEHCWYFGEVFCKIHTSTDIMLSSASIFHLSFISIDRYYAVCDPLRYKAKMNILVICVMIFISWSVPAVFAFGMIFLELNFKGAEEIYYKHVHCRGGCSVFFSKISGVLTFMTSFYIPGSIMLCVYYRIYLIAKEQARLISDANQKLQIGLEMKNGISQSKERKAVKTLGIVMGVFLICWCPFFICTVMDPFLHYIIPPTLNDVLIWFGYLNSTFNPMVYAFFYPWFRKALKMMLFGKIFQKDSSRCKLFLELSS
Assay: blockers of beta-PEA-driven TAAR1 calcium signal – Fluo-8 calcium fluorescence, CHO RD-HGA16 cells, primary screen (AID 624466);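 note: 0% = DMSO plus EC80 beta-PEA response and 100% = DMSO alone without agonist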
Details: CHO RD-HGA16 TAAR1, Fluo-8 calcium fluorescence, antagonist; at 3 µM; stronger effect = higher value
In short: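 Test system: hTAAR1-expressing CHO RD-HGA16 cells, Gα16-coupled; Probe or stimulus: EC80 β-phenethylamine stimulus; Compound dosing: single nominal final test compound concentration of 3 µM; Timing: 140 s kinetic read after compound, 140 s after agonist; Signal: Fluo-8 calcium-sensitive fluorescence; Measure: % inhibition of agonist calcium response; Controls: DMSO and EC80 PEA controls.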

Q: Which inhibition does the source give for `Cc1c(NC(=O)c2cc(-c3ccc(Cl)s3)nc3ccccc23)c(=O)n(-c2ccccc2)n1C` here?
A: 23.5%

Q: For `COc1ccc(NC(=O)C2=CC(c3ccc(OC)c(OC)c3)=NS(=O)(=O)N2C)cc1`, which inhibition is on record?
A: 52.3% (active)

Q: `O=C(CCS(=O)(=O)Cc1ccccc1)Nc1ccc2c(c1)OCCO2` was tested. Which inhibition did it give?
A: -13.2%

Q: Which inhibition does the source give for `COc1cc(C(C(=O)NC2CCCC2)N(Cc2ccccc2)C(=O)c2snc(C(N)=O)c2N)ccc1O` (stereo not given) here?
A: 23.1%

Q: For `Cc1noc(C)c1NC(=O)Nc1ccc2c(c1)C(=O)N([C@H](C)CO)C[C@H](C)[C@H](CN(C)Cc1ccncc1)OCCCC[C@@H](C)O2`, which inhibition is on record?
A: 8.35%

Q: How did the inhibition turn out when `Cc1ccc(C)c(CN2CCC(CNC(=O)C3CCCN(c4ncnc5c4nc4n5CCCCC4)C3)CC2)c1` (stereo not given) was run?
A: -10.2%

Q: For `CCCOc1ccc(F)cc1-c1cc(C(=O)NCc2ccc(F)cc2)[nH]n1`, which inhibition is on record?
A: 53.6% (active)

Q: With `O=C(CCc1ccccc1)Nc1cccc(-c2nnc(-c3ccco3)o2)c1` as the compound, how does the inhibition read?
A: 56.8% (active)

Q: With `Cc1cc2nc3c(=O)[nH]c(=O)nc-3n(C[C@H](O)[C@H](O)[C@H](O)CO)c2cc1C` as the compound, how does the inhibition read?
A: 18.8%

Q: With `Cc1cccc(-c2nc3ccc(C(=O)NCCN4CCN(C)CC4)cc3nc2-c2cccc(C)c2)c1` as the compound, how does the inhibition read?
A: -13.7%

Q: Which inhibition does the source give for `CCC(c1nnnn1-c1ccc2c(c1)OCCO2)N1CCN(c2ccc(C(F)(F)F)cn2)CC1` (stereo not given) here?
A: 24.4%

Q: How did the inhibition turn out when `COc1ccc(-c2ccc(CN3C(CC(C)C)C(=O)N(Cc4cn(CC5CCCCC5)nn4)CCS3(=O)=O)cc2)cc1` (stereo not given) was run?
A: -8.03%

Q: With `O=C(Nc1cccc(NC(=O)N2CCN(c3ccccc3)CC2)c1)N1CCN(c2ccccc2)CC1` as the compound, how does the inhibition read?
A: 53.4% (active)

Q: With `COc1ccc(S(=O)(=O)Nc2ccc3c(c2)C(=O)N([C@H](C)CO)C[C@H](C)[C@@H](CN(C)C)OCCCC[C@H](C)O3)cc1` as the compound, how does the inhibition read?
A: -3.5%

Q: `Cc1cccc(N(C(=O)c2csnn2)C(C(=O)NCc2ccccc2)c2ccncc2)c1` (stereo not given) was tested. Which inhibition did it give?
A: -12.4%

Q: With `COc1ccccc1N1CC(C(=O)NCCN2C(=O)S/C(=C\c3cccnc3)C2=O)CC1=O` (stereo not given) as the compound, how does the inhibition read?
A: -4.74%

Q: Which inhibition does the source give for `O=C(COc1ccc(Cl)cc1)NC(=S)Nc1ccccc1N1CCOCC1` here?
A: -2.14%

Q: With `CC(=O)N1CCN(Cc2cc(=O)oc3cc(C)ccc23)CC1` as the compound, how does the inhibition read?
A: -3.73%

Q: Which inhibition does the source give for `O=C1CCN(Cc2ccccc2)CCN1[C@H](CSc1ccccc1)c1ccccc1` here?
A: 15.6%

Q: With `O=C1/C(=C/c2cccs2)SC(=S)N1C1CCS(=O)(=O)C1` (stereo not given) as the compound, how does the inhibition read?
A: -5.52%

Q: How did the inhibition turn out when `COc1cc(NS(=O)(=O)c2ccc(N/C=C(\C=O)c3nc4cc(Cl)ccc4o3)cc2)nc(OC)n1` was run?
A: 16.2%

Q: How did the inhibition turn out when `c1ccc(CSCCc2ccncc2)cc1` was run?
A: 5.41%

Q: How did the inhibition turn out when `CC(=N\NC(=O)c1cc(Br)ccc1O)/C(=N/O)C(=O)Nc1ccccc1` was run?
A: -8.22%

Q: How did the inhibition turn out when `CCOC(=O)c1cc2c(ccn2C)n1CC(=O)N1CCC(C)CC1` was run?
A: -7.37%

Q: With `O=C(Nc1ccc(Br)cc1)C1CCC(=O)N1Cc1ccccc1Cl` (stereo not given) as the compound, how does the inhibition read?
A: 11.4%

Q: Which inhibition does the source give for `COc1cccc(CNC(=O)[C@H]2CCCN2C(=O)[C@H]2CCCN2C(=O)c2ccc(F)cc2)c1` here?
A: -14.1%

Q: Which inhibition does the source give for `Cc1cccc(C)c1NC(=O)CNC(=O)C1CCCC1` here?
A: 100% (active)

Q: For `Cc1c(C(=O)Nc2ccccc2Cl)oc2ccc(S(=O)(=O)N3CCC4(CC3)OCCO4)cc12`, which inhibition is on record?
A: 46.8%

Q: How did the inhibition turn out when `CCCCNC(=O)CSc1nc2ccc(NC(=O)CSc3nnc(COc4ccccc4C)n3C)cc2s1` was run?
A: 23.6%

Q: `Cc1ccc(C)c(-n2nnnc2SCC(=O)c2c(N)n(C)c(=O)n(C)c2=O)c1` was tested. Which inhibition did it give?
A: -13.3%

Q: `C/C(=N\NC(=O)c1cc(-c2ccc(O)cc2)nc2ccccc12)c1cccnc1` was tested. Which inhibition did it give?
A: -2.53%

Q: `OC(COc1ccccc1)CN1CCN(c2cccc(Cl)c2)CC1` (stereo not given) was tested. Which inhibition did it give?
A: -33.9%

Q: `Cc1nc2ccccc2n1C(=O)N1CCOCC1` was tested. Which inhibition did it give?
A: 12.8%

Q: With `Cc1ccc(-c2nnc(SCC(=O)N/N=C/c3cccs3)n2-c2ccc(C)cc2)cc1` as the compound, how does the inhibition read?
A: 7.24%

Q: Which inhibition does the source give for `O=C(NCCN1C(=O)S/C(=C\c2cccnc2)C1=O)c1ccc(S(=O)(=O)N2CCCC2)cc1` here?
A: 49.1% (active)

Q: Which inhibition does the source give for `Cc1ccc(F)cc1S(=O)(=O)Nc1cccc(C(=O)N2CCCC(C(N)=O)C2)c1` (stereo not given) here?
A: -13.3%

Q: With `C[n+]1ccc(/C=C/c2c[nH]c3ccccc23)cc1` as the compound, how does the inhibition read?
A: -4.64%

Q: Which inhibition does the source give for `CNC(=O)c1ccsc1NC(=O)c1ccc(S(=O)(=O)N2CCc3ccccc32)cc1` here?
A: 62.9% (active)

Q: For `O=C1NC[C@H](Cc2ccc(O)cc2)N(C[C@@H]2CCCN2C[C@H](Cc2ccccc2)N2C[C@H](Cc3ccccc3)N(CC3CCCCC3)C(=O)C2=O)C1=O`, which inhibition is on record?
A: -20.1%

Q: `COCCCNC(=O)C[C@H]1C[C@@]2(C(=O)OC)C(=C[C@H](C(C)(C)C)O[C@@H]2C)N(Cc2ccc3c(c2)OCO3)C1=O` was tested. Which inhibition did it give?
A: -10.8%

Q: For `CC1(C(=O)NCc2ccccc2)CSCC(=O)N1CCCN1CCOCC1` (stereo not given), which inhibition is on record?
A: -18.5%

Q: For `O=C(Nn1c(-c2ccc(Cl)cc2)nc2ccccc2c1=O)c1cccnc1Cl`, which inhibition is on record?
A: 15.6%

Q: Which inhibition does the source give for `Cc1c(NS(=O)(=O)c2cccc(C(=O)Nc3ccc(SC(F)F)cc3)c2)c(=O)n(-c2ccccc2)n1C` here?
A: 51.8% (active)

Q: `CCOC(=O)C1CSCCS(=O)(=O)N1Cc1ccc(Cl)cc1` (stereo not given) was tested. Which inhibition did it give?
A: -2.26%

Q: For `CC(C)(C)c1ccc(SCCc2ccncc2)cc1`, which inhibition is on record?
A: 49.2% (active)

Q: With `Cc1ccc2c(c1)N(CC(=O)NCCc1ccc(Cl)cc1)C(=O)c1cccnc1O2` as the compound, how does the inhibition read?
A: 64.2% (active)

Q: For `O=C(NCc1ccccc1)[C@@H]1CCCN1C(=O)[C@@H](NS(=O)(=O)c1ccc(F)cc1F)C1CCCCC1`, which inhibition is on record?
A: 7.07%

Q: With `Clc1ccccc1Nc1nc(NCc2cccs2)nc2ccsc12` as the compound, how does the inhibition read?
A: 7.32%

Q: With `CCOc1ccc(NC(=O)N2CCN(CC)CC2)cc1` as the compound, how does the inhibition read?
A: 13.8%

Q: Which inhibition does the source give for `CSCc1ccc(C(=O)Nc2cc(C)cc(C)c2)cc1` here?
A: 16.7%

Q: How did the inhibition turn out when `Cc1ccc(CNC(=O)CCS(=O)(=O)c2ccc3c(c2)CC(C)N3C(=O)C2CC2)o1` (stereo not given) was run?
A: -23.9%

Q: How did the inhibition turn out when `Nc1ncnc2c1ncn2[C@@H]1O[C@H](C(=O)N[C@@H](CCc2ccccc2)C(=O)NCC(=O)N2CCOCC2)[C@@H](O)[C@H]1O` was run?
A: 8.4%

Q: With `CC(C)c1ccc(C=NNc2ccc([N+](=O)[O-])cn2)cc1` as the compound, how does the inhibition read?
A: 17.1%

Q: Which inhibition does the source give for `CC(C)(C)n1ncc2c(=O)n(Cc3c(Cl)cccc3Br)cnc21` here?
A: 58.1% (active)

Q: With `COc1ccc(OC)c(CNC(=O)c2cc(=O)[nH]c3ccc(S(=O)(=O)N4CCCC4)cc23)c1` as the compound, how does the inhibition read?
A: -12.7%

Q: How did the inhibition turn out when `CC1CCCN(C(C(=O)Nc2ccc(C(C)C)cc2)c2ccc3c(c2)OCO3)C1` (stereo not given) was run?
A: -12.3%

Q: `CC(=O)N1CCN(C(=O)c2cc(-c3ccc(Cl)s3)nc3ccccc23)CC1` was tested. Which inhibition did it give?
A: 52% (active)

Q: For `CCOC(=O)[C@]12CCCC=C1N(Cc1ccc3c(c1)OCO3)C(=O)[C@H](CC(=O)N1CCN(C(=O)c3ccco3)CC1)C2`, which inhibition is on record?
A: -4.35%

Q: For `C=CC[C@@H](CC(=O)N[C@H](CO)Cc1ccccc1)C(=O)N[C@H](C)COC(=O)[C@@H](CC=C)Cc1ccc(F)cc1`, which inhibition is on record?
A: 38%

Q: Which inhibition does the source give for `O=C1[C@@H](c2ccccc2)[C@@H](c2ccccc2)N1c1ccccc1` here?
A: -22.7%

Q: `O=C(NS(=O)(=O)c1cccs1)[C@H]1O[C@@H](n2ccc(=O)[nH]c2=O)[C@H](O)[C@@H]1O` was tested. Which inhibition did it give?
A: -23.6%

Q: For `Cc1ccc(NC(=O)N2c3ccccc3SC2c2ccco2)c(C)c1` (stereo not given), which inhibition is on record?
A: -10.8%

Q: For `O=C(Cn1c(N2CCN(C/C=C/c3ccccc3)CC2)nc2ccccc21)c1ccccc1`, which inhibition is on record?
A: 10.7%

Q: Which inhibition does the source give for `C=CCC[C@@H](CCCCC)OC(=O)/C=C/[C@@H](O)[C@H](O)C[C@H](O)CC=C` here?
A: -5.68%

Q: With `Cc1cccn2cc(-c3cccc(S(=O)(=O)N4CCCCC4)c3)nc12` as the compound, how does the inhibition read?
A: -29.1%

Q: Which inhibition does the source give for `O=S1(=O)CC(N2CCN(CCO)CC2)CN1Cc1cn(Cc2ccc(Cl)cc2)nn1` (stereo not given) here?
A: -8.26%

Q: Which inhibition does the source give for `COc1ccc(C(=O)C(C)OC(=O)c2cccc(S(=O)(=O)Nc3c(C)n(C)n(-c4ccccc4)c3=O)c2)cc1` (stereo not given) here?
A: -15.1%

Q: For `CCOc1ccc(N2CC(C(=O)NCc3ccccn3)CC2=O)cc1` (stereo not given), which inhibition is on record?
A: -11.4%

Q: `COc1cccc(N2CCN(CC(=O)Nc3ccnn3C3CCCC3)CC2)c1` was tested. Which inhibition did it give?
A: 10.4%

Q: With `NC(=O)C1CCN(C(=O)c2cn(-c3ccccc3)nc2-c2cccnc2)CC1` as the compound, how does the inhibition read?
A: -9.79%

Q: `O=S1(=O)CC(N2CCN(CCO)CC2)CN1Cc1cn(Cc2cccc(Cl)c2)nn1` (stereo not given) was tested. Which inhibition did it give?
A: -8.99%

Q: With `O=C(C1=C[C@H](c2ccc(C(F)(F)F)cc2)C[C@H](OCc2ccc(CO)cc2)O1)N1CCN(Cc2ccccc2)CC1` as the compound, how does the inhibition read?
A: 7.66%

Q: For `COc1cccc(-c2nc3nc(C)cc(C)n3c2NC2CCCCC2)c1`, which inhibition is on record?
A: -7.98%

Q: Which inhibition does the source give for `CCOC(=O)C1CCN(C(=O)C2(NC(=O)Nc3cccc(F)c3)CCCCC2)CC1` here?
A: -26.8%

Q: How did the inhibition turn out when `Cc1cc(NCCc2c[nH]c3ccccc23)ccc1Oc1cccnc1` was run?
A: 21.6%

Q: How did the inhibition turn out when `O=C(O)c1ccc(NC(=O)c2ccc(COc3ccc(Cl)cc3)o2)cc1` was run?
A: 34.7%

Q: `O=C1c2ccccc2C(Nc2ccc3c(c2)OCCO3)N1Cc1ccco1` (stereo not given) was tested. Which inhibition did it give?
A: 60.2% (active)

Q: How did the inhibition turn out when `CCn1cc(/C=C2/SC(=S)NC2=O)c(C)n1` was run?
A: -4.35%

Q: `Cc1cccc(C)c1NC(=O)CNC(=O)Cc1ccc(Br)cc1` was tested. Which inhibition did it give?
A: -2.34%

Q: `Cc1cccc(NC(=S)NCCc2ccc(Cl)cc2)c1C` was tested. Which inhibition did it give?
A: -16.5%

Q: For `Nc1c(C(=O)c2cccs2)sc2nsc(SCCN3CCCCC3)c12`, which inhibition is on record?
A: 61.2% (active)

Q: Which inhibition does the source give for `O=C(Nc1ccccc1-c1nnn(CC(=O)N2CCN(c3ccccc3)CC2)n1)c1cccs1` here?
A: 62% (active)

Q: How did the inhibition turn out when `O=[N+]([O-])c1ccc(N=NNc2ccc([N+](=O)[O-])cc2)cc1` was run?
A: -6.71%

Q: How did the inhibition turn out when `COc1ccc(NC(=O)CN(C)C(=O)c2cc(-c3ccc(C)o3)nc3ccccc23)cc1` was run?
A: 54.9% (active)

Q: `COc1ccc(C(=O)C(OP(=O)(OC)OC)c2ccccc2OC)cc1` (stereo not given) was tested. Which inhibition did it give?
A: -8.05%
